Reference: ChEMBL document CHEMBL5344483, “Design and synthesis of novel chloropyridazine hybrids as promising anticancer agents acting by apoptosis induction and PARP-1 inhibition through a molecular hybridization strategy” (RSC Med Chem, 2024)
The source made the active and inactive calls. No cut-off for these calls is given here.

How the values were obtained:
HNO 97 cell line [1] = test: Anticancer activity against human HNO97 cells assessed as growth inhibition at 100 microg/mL by SRB assay relative to control; assay type: functional; settings: read-out: GI
Summary of the method: (§1)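 Cells seeded at 3×10^3 per well and allowed to attach for 24 h. Treated with 100 µg/mL compound for 48 h, triplicate wells, with a 1% v/v DMSO vehicle control. Fixed in 20% TCA, stained with 0.4% SRB, and OD read at 570 nm. Survival fraction is treated OD/control OD.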

FaDu [2] = test: Anticancer activity against human FaDu cells assessed as growth inhibition at 100 microg/mL by SRB assay relative to control; assay type: functional; settings: read-out: GI; summary of the method: as §1
MCF7 = test: Anticancer activity against human MCF7 cells assessed as growth inhibition at 100 microg/mL by SRB assay relative to control; assay type: functional; settings: read-out: GI; summary of the method: as §1
SK-BR-3 = test: Anticancer activity against human SK-BR-3 cells assessed as growth inhibition at 100 microg/mL by SRB assay relative to control; assay type: functional; settings: read-out: GI; summary of the method: as §1
MDA-MB-468 [3] = test: Anticancer activity against human MDA-MB-468 cells assessed as growth inhibition at 100 microg/mL by SRB assay relative to control; assay type: functional; settings: read-out: GI; summary of the method: as §1
Huh-7 = test: Anticancer activity against human Huh-7 cells assessed as growth inhibition at 100 microg/mL by SRB assay relative to control; assay type: functional; settings: read-out: GI; summary of the method: as §1
A-375 = test: Anticancer activity against human A-375 cells assessed as growth inhibition at 100 microg/mL by SRB assay relative to control; assay type: functional; settings: read-out: GI; summary of the method: as §1
HCT-116 = test: Anticancer activity against human HCT-116 cells assessed as growth inhibition at 100 microg/mL by SRB assay relative to control; assay type: functional; settings: read-out: GI; summary of the method: as §1
NCI-H460 = test: Anticancer activity against human NCI-H460 cells assessed as growth inhibition at 100 microg/mL by SRB assay relative to control; assay type: functional; settings: read-out: GI; summary of the method: as §1
A549 = test: Anticancer activity against human A549 cells assessed as growth inhibition at 100 microg/mL by SRB assay relative to control; assay type: functional; settings: read-out: GI; summary of the method: as §1
HeLa = test: Anticancer activity against human HeLa cells assessed as growth inhibition at 100 microg/mL by SRB assay relative to control; assay type: functional; settings: read-out: GI; summary of the method: as §1
[4] = Cytotoxicity against human HSF (VGS) cells assessed as growth inhibition at 100 microg/mL by SRB assay relative to control; assay type: toxicity, cell-based; settings: at 100 µg/mL, read-out: GI
MDA-MB-468 [5] = test: Cytotoxicity against human MDA-MB-468 cells by SRB assay; assay type: functional, cell-based
Summary of the method: (§2)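 Cells seeded at 3×10^3 per well and allowed to attach for 24 h. Exposed to […], 12.5, 25 and 50 µg/mL for 48 h, triplicate wells per concentration, with a 1% v/v DMSO vehicle. Fixed in 20% TCA, stained with 0.4% SRB, and OD read at 570 nm. IC50 from sigmoidal dose-response fit of survival fraction (treated/control OD).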

HNO 97 cell line [6] = test: Cytotoxicity against human HNO97 cells by SRB assay; assay type: functional, cell-based; summary of the method: as §2
FaDu [7] = test: Cytotoxicity against human FaDu cells by SRB assay; assay type: functional, cell-based; summary of the method: as §2
MDA-MB-231 = test: Antiproliferative activity against human MDA-MB-231 cells assessed as reduction in cell growth by coomassie Brilliant Blue staining based analysis; assay type: functional

Structure (SMILES) | inhibition of growth at 100 µg/mL (HNO 97 cell line [1]) | inhibition of growth at 100 µg/mL (FaDu [2]) | inhibition of growth at 100 µg/mL (MCF7) | inhibition of growth at 100 µg/mL (SK-BR-3) | inhibition of growth at 100 µg/mL (MDA-MB-468 [3]) | inhibition of growth at 100 µg/mL (Huh-7) | inhibition of growth at 100 µg/mL (A-375) | inhibition of growth at 100 µg/mL (HCT-116) | inhibition of growth at 100 µg/mL (NCI-H460) | inhibition of growth at 100 µg/mL (A549) | inhibition of growth at 100 µg/mL (HeLa) | inhibition at 100 microg/mL [4] | IC50 (MDA-MB-468 [5]) | IC50 (HNO 97 cell line [6]) | IC50 (FaDu [7]) | Activity (MDA-MB-231)
O=C1NC(=O)/C(=C\c2ccc(Oc3ccc(Cl)nn3)cc2)S1 | 40.3% | 65.2% | 49.9% | 63.8% | 73% | 52.9% | 34.2% | 55.8% | 23.8% | 57.8% | 15.3% | 56.9% | 108 µM | – | – | –
O=C(/C=C/c1ccc(Oc2ccc(Cl)nn2)cc1)c1ccc(OCc2ccc(F)c(Cl)c2)cc1 | 75.6% | 61.8% | 47.2% | 49.8% | 78.2% | 61.9% | 39% | 55% | 54.6% | 69.2% | 36.2% | 54% | 36.3 µM | 30.3 µM | – | –
O=C(/C=C/c1ccc(Oc2ccc(Cl)nn2)cc1)c1ccc(OCc2ccccc2)cc1 | 85.5% | 85.4% | 71.7% | 73.2% | 89.8% | 73.9% | 67.2% | 61.4% | 46.9% | 77.1% | 68.2% | 67.8% | 54.2 µM | 74.5 µM | 79 µM | –
O=C(/C=C/c1ccc(Oc2ccc(Cl)nn2)cc1)c1ccc([N+](=O)[O-])cc1 | 88.6% | 82.7% | 72.9% | 74.8% | 91.9% | 72.1% | 62.2% | 55.1% | 64.2% | 75.1% | 63.9% | 65.6% | 36.7 µM | 28.8 µM | 60.2 µM | –
Cc1ccc(C(=O)/C=C/c2ccc(Oc3ccc(Cl)nn3)cc2)cc1 | 84.8% | 80.2% | 72.4% | 70.6% | 88% | 75.4% | 69.1% | 78.5% | 72.4% | 74.1% | 72.4% | 67.8% | 74.1 µM | 15.7 µM | 120 µM | Active
O=C(/C=C/c1ccc(Oc2ccc(Cl)nn2)cc1)c1ccc(OCc2ccc(OC(F)(F)F)cc2)cc1 | 81% | 84.9% | 53.6% | 67.4% | 80.3% | 66.3% | 53% | 39.6% | 49.7% | 57.8% | 40.5% | 49.4% | 68.3 µM | 20.3 µM | 83.5 µM | –
O=C(/C=C/c1ccc(Oc2ccc(Cl)nn2)cc1)c1ccc(O)cc1 | 79.3% | 85% | 68.5% | 68.2% | 79.2% | 72% | 59.2% | 76.4% | 68.3% | 73.8% | 73.2% | 61% | 116 µM | 31.2 µM | 122 µM | –
COc1ccc(COc2ccc(C(=O)/C=C/c3ccc(Oc4ccc(Cl)nn4)cc3)cc2)cc1 | 82.4% | 75.5% | 60.6% | 60.8% | 88.4% | 69.3% | 59.3% | 44% | 44.8% | 72% | 40.4% | 53.5% | 93 µM | 40.2 µM | 95.2 µM | –
COc1ccc(C(=O)/C=C/c2ccc(Oc3ccc(Cl)nn3)cc2)cc1 | 69.1% | 68.2% | 62.1% | 66.7% | 85.6% | 71.4% | 52.6% | 62.7% | 63.1% | 77% | 58.4% | 53.5% | 112 µM | 54.5 µM | – | –
COc1cccc2c1C(=O)c1c(O)c3c(c(O)c1C2=O)C[C@@](O)(C(=O)CO)C[C@@H]3O[C@H]1C[C@H](N)[C@H](O)[C@H](C)O1 [DOXORUBICIN] | 84.5% | 84.5% | 75.6% | 71.1% | 94% | 69.6% | 84% | 82.9% | 75.5% | 66.7% | 73% | 52.9% | 6.8 µM | 7 µM | 14 µM | –
